This is an account of results in ChEMBL document CHEMBL5532690, “Antitubercular activity of 2-mercaptobenzothiazole derivatives targeting Mycobacterium tuberculosis type II NADH dehydrogenase” (RSC Med Chem, 2024).

SMILES strings stand for the structures. ≈ marks a conversion by molar mass, not a printed value. Calls of active or inactive are those of the source. The rule behind the calls is not given here.

Data set [1] concerns Mycobacterium tuberculosis. Put plainly: Antitubercular activity against Mycobacterium tuberculosis H37Ra measured after 10 days by liquid broth microdilution assay. Format: functional. The following applies: 240 h, time 10 day. The method in brief: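 Broth microdilution in 7H9 with 0.2% glycerol, 0.05% Tween 80 and 10% ADS. Mid-log cultures (OD600 0.4–0.6) were diluted to OD600 0.005 (1.0 × 10^6 CFU ml−1) and added to two-fold serial compound dilutions. Plates were incubated at 37 °C for 10 days and read visually. MIC was the lowest concentration with no turbidity.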
In general terms: In broth dilution the organism is exposed to a series of concentrations in liquid medium.

Data set [2] deals with Mycobacterium tuberculosis. Put plainly: Antitubercular activity against Mycobacterium tuberculosis H37Rv mc2 6230 measured after 10 days by liquid broth microdilution assay. Format: functional. The following applies: H37Rv mc2 6230, 240 h, time 10 day. The essentials:
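Broth microdilution in 7H9 with glycerol, ADS and 0.05% tyloxapol, supplemented with L-methionine, L-leucine (50 mg L−1 each), L-arginine (200 mg L−1) and D-pantothenate (24 mg L−1). Inoculum was diluted to OD600 0.005 (1.0 × 10^6 CFU ml−1) and added to two-fold serial dilutions. After 10 days at 37 °C, MIC was the lowest concentration without visible turbidity.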

The subject of data set [3] is Mycobacterium tuberculosis. Put plainly: Antitubercular activity against Mycobacterium tuberculosis H37Ra assessed as inhibition of intracellular ATP synthesis incubated for 24 hrs by BacTiter-Glo microbial cell viability assay. The format is functional, organism-based. The method in brief:
(§1)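 Mid-log cultures were adjusted to OD600 0.05 and exposed to compounds at 37 °C for 24 h. BacTiter-Glo reagent was then added for 12 min and luminescence was read. H37Ra and BCG were grown in 7H9 with glycerol, Tween 80 and ADS. mc2 6230 was grown with tyloxapol plus methionine, leucine, arginine and pantothenate. Values are the mean of triplicates.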

The subject of data set [4] is Mycobacterium tuberculosis. The data set can be described thus: Antitubercular activity against Mycobacterium tuberculosis H37Rv mc2 6230 assessed as inhibition of intracellular ATP synthesis incubated for 24 hrs by BacTiter-Glo microbial cell viability assay. Particulars: H37Rv mc2 6230, 24 h. The format is functional, organism-based. The essentials:
as §1

Data set [5] in a line: Cytotoxicity against human HepG2 cells assessed as reduction in cell viability by MTT assay. Format: toxicity, cell-based. The essentials: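 HepG2 cells in DMEM with 10% FBS, streptomycin, penicillin, 10 mM HEPES and 2 mM L-glutamine were seeded at 1 × 10^4 cells/well and incubated for 24 h (37 °C, 5% CO2). […] two-fold dilutions spanning 1000–0.48 μg ml−1 were applied. MTT (2.5 mg ml−1 in PBS) was added; formazan was dissolved in DMSO and read at 570 nm. CC50 = 50% viability loss. Triplicates.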
Background: Tetrazolium assays rely on reduction of a dye to a coloured formazan, in cell work by metabolically active cells.

Data set [6] concerns Mycobacterium tuberculosis. Put plainly: Bactericidal activity against Mycobacterium tuberculosis H37Rv mc2 6230 assessed as reduction in bacterial load at 4 times MIC measured after 5 days. The format is functional, organism-based. The following applies: time 5.0 day.
Data set [7] is described as follows: Selectivity index, ratio of CC50 for cytotoxicity against human HepG2 cells to MIC90 for antitubercular activity against Mycobacterium tuberculosis. Format: toxicity, cell-based. Particulars: read-out: Selectivity Index. The essentials:
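Selectivity index calculated as HepG2 MTT CC50 divided by MIC90.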

Data set [8] relates to Mycobacterium tuberculosis. Put plainly: Bactericidal activity against Mycobacterium tuberculosis H37Rv mc2 6230 assessed as reduction in bacterial load measured after 5 days. Format: functional, organism-based. Particulars: time 5.0 day. The essentials:
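Mid-log bacilli in supplemented 7H9 were adjusted to OD600 0.005 and exposed to a range of concentrations for 5 days at 37 °C. Cultures were 10-fold serially diluted and spotted on 7H10 agar, which was incubated for 3–4 weeks for CFU counts. MBC90 was a 90% fall from the initial inoculum. Triplicates; Student's t-test.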

Take `O=C(CSc1nc2ccc(C(F)(F)F)cc2s1)NC1CCCCC1`: the MIC90 in data set [1] turned out to be 32 µg/mL (≈ 85.5 µM); in data set [2], 64 µg/mL (≈ 171 µM). Also, the IC50 in data set [3] is 30.9 µg/mL (≈ 82.5 µM); in data set [4], 51 µg/mL (≈ 136 µM).

Take `CC/C(=C(\c1ccccc1)c1ccc(OCCN(C)C)cc1)c1ccccc1` [TAMOXIFEN]: in data set [5], the CC50 amounted to 6.15 µg/mL (≈ 16.6 µM).

As for `O=C(CSc1nc2c(ccc3ccccc32)s1)NC1CCCCC1`, the MIC90 in data set [1] and in data set [2] was 128 µg/mL (≈ 359 µM) in each case. Further, the results for the IC50 in data set [3] and in data set [4] were 36.6 µg/mL (≈ 103 µM) and 33 µg/mL (≈ 92.5 µM), respectively.

Regarding `C=C(C)[C@H]1Cc2c(ccc3c2O[C@@H]2COc4cc(OC)c(OC)cc4[C@@H]2C3=O)O1` [ROTENONE], the MIC90 in data set [1] and in data set [2] was greater than 64 µg/mL each time.

Turning to `Cc1cc(C)c2nc(SCC(=O)NC3CCCCC3)sc2c1`, the MIC90 in data set [1] and in data set [2] was 8 µg/mL (≈ 23.9 µM) each time. Moreover, the IC50 in data set [3] and in data set [4] was 16.3 µg/mL (≈ 48.7 µM) each time. For the same compound, the CC50 in data set [5] was determined as 247 µg/mL (≈ 739 µM). Also, the result in data set [6] was Active. Also, in data set [7], the selectivity ratio is 15.4. Further, in data set [8], the Activity result was “Dose-Dependent Effect”.

With `NNC(=O)c1ccncc1` [ISONIAZID], the figures for the MIC90 in data set [1] and in data set [2] were 0.015 µg/mL (≈ 0.109 µM) and 0.06 µg/mL (≈ 0.438 µM), respectively.

With `O=C(CSc1nc2ccccc2s1)NC1CCCCC1`, the MIC90 in data set [1] and in data set [2] was 64 µg/mL (≈ 209 µM) throughout. Moreover, the IC50 was 26.6 µg/mL (≈ 86.9 µM) in data set [3] and 40.6 µg/mL (≈ 133 µM) in data set [4].

Take `O=C(CSc1nc2c(Br)cc(C(F)(F)F)cc2s1)NC1CCCCC1`: the MIC90 in data set [1] and in data set [2] was 64 µg/mL (≈ 141 µM) each time. Besides, the IC50 turned out to be 25.7 µg/mL (≈ 56.7 µM) in data set [3] and 56 µg/mL (≈ 124 µM) in data set [4].

As to `O=C(CSc1nc2ccc(F)cc2s1)NC1CCCCC1`, the MIC90 in data set [1] stood at 16 µg/mL (≈ 49.3 µM); in data set [2], 4 µg/mL (≈ 12.3 µM). Besides, the IC50 stood at 36.5 µg/mL (≈ 113 µM) in data set [3] and 56.9 µg/mL (≈ 175 µM) in data set [4].

With `O=C(CSc1nc2c(Br)cc(F)cc2s1)NC1CCCCC1`, the MIC90 in data set [1] and in data set [2] was 8 µg/mL (≈ 19.8 µM) in each case. Moreover, the IC50 turned out to be 18.7 µg/mL (≈ 46.3 µM) in data set [3] and 14.7 µg/mL (≈ 36.4 µM) in data set [4]. The CC50 in data set [5] was found to be 89.4 µg/mL (≈ 222 µM). Moreover, in data set [6], the outcome was Active. For the same compound, the selectivity ratio in data set [7] was found to be 5.58. Also, in data set [8], the Activity entry is “Dose-Dependent Effect”.

With `Cc1ccc2nc(SCC(=O)NC3CCCCC3)sc2c1`, the MIC90 in data set [1] and in data set [2] was 32 µg/mL (≈ 99.8 µM) in each case. In addition, the values for the IC50 in data set [3] and in data set [4] were 14.1 µg/mL (≈ 43.9 µM) and 34.9 µg/mL (≈ 109 µM), respectively.

Consider `CO[C@H]1/C=C/O[C@@]2(C)Oc3c(C)c(O)c4c(O)c(c(/C=N/N5CCN(C)CC5)c(O)c4c3C2=O)NC(=O)/C(C)=C\C=C\[C@H](C)[C@H](O)[C@@H](C)[C@@H](O)[C@@H](C)[C@H](OC(C)=O)[C@@H]1C` [RIFAMPIN], for which the MIC90 in data set [1] was determined as 0.015 µg/mL (≈ 0.0182 µM); in data set [2], 0.03 µg/mL (≈ 0.0365 µM).

With `O=C(CSc1nc2ccc(OC(F)(F)F)cc2s1)NC1CCCCC1`, the MIC90 in data set [1] is 64 µg/mL (≈ 164 µM); in data set [2], 32 µg/mL (≈ 82 µM). The IC50 in data set [3] turned out to be 23.4 µg/mL (≈ 59.9 µM); in data set [4], 66.2 µg/mL (≈ 170 µM).

`O=C(CSc1nc2c(Br)cc(OC(F)(F)F)cc2s1)NC1CCCCC1`: the MIC90 in data set [1] and in data set [2] was 128 µg/mL (≈ 273 µM) in each case. For the same compound, the IC50 in data set [3] was 36.6 µg/mL (≈ 77.9 µM); in data set [4], 35.8 µg/mL (≈ 76.3 µM).

As to `O=C(CSc1nc2ccc(Br)cc2s1)NC1CCCCC1`, the MIC90 is 64 µg/mL (≈ 166 µM) in data set [1] and 32 µg/mL (≈ 83 µM) in data set [2]. Further, the IC50 amounted to 34.4 µg/mL (≈ 89.2 µM) in data set [3] and 49.8 µg/mL (≈ 129 µM) in data set [4].

With `CC(C)/N=c1\cc2n(-c3ccc(Cl)cc3)c3ccccc3nc-2cc1Nc1ccc(Cl)cc1` [CLOFAZIMINE], the MIC90 in data set [1] and in data set [2] was 0.25 µg/mL (≈ 0.528 µM) in each case. Besides, the CC50 in data set [5] stood at 49 µg/mL (≈ 104 µM). In data set [7], the selectivity ratio is 223.

Regarding `O=C(CSc1nc2ccccc2c(=O)[nH]1)NC1CCCCC1`, the MIC90 in data set [1] and in data set [2] was 0.5 µg/mL (≈ 1.58 µM) throughout. In addition, the IC50 turned out to be 8.55 µg/mL (≈ 26.9 µM) in data set [3] and 2.23 µg/mL (≈ 7.01 µM) in data set [4]. Also, the CC50 in data set [5] came to 48.8 µg/mL (≈ 154 µM). Also, the selectivity ratio in data set [7] was found to be 391.

As for `O=C(CSc1nc2ccc([N+](=O)[O-])cc2s1)NC1CCCCC1`, the MIC90 in data set [1] and in data set [2] was 16 µg/mL (≈ 45.5 µM) each time. For the same compound, the IC50 in data set [3] worked out at 36.3 µg/mL (≈ 103 µM); in data set [4], 24.4 µg/mL (≈ 69.6 µM).

Turning to `CC(C)c1ccc2nc(SCC(=O)NC3CCCCC3)sc2c1`, the MIC90 in data set [1] and in data set [2] was 4 µg/mL (≈ 11.5 µM) in each case. For the same compound, the IC50 in data set [3] and in data set [4] was 9.35 µg/mL (≈ 26.8 µM) throughout. In addition, the CC50 in data set [5] is 423 µg/mL (≈ 1210 µM). Also, the result in data set [6] was Active. Further, the selectivity ratio in data set [7] was 26.5. The Activity entry in data set [8] is “Dose-Dependent Effect”.

For `O=C(CSc1nc2ccc(Cl)cc2s1)NC1CCCCC1`, the MIC90 is 32 µg/mL (≈ 93.9 µM) in data set [1] and 16 µg/mL (≈ 46.9 µM) in data set [2]. Moreover, the IC50 in data set [3] turned out to be 48.6 µg/mL (≈ 143 µM); in data set [4] it was 38.2 µg/mL (≈ 112 µM).

As a reminder, the MIC90 is the lowest concentration that inhibits either 90% of growth or 90% of the strains tested, depending on the study. Low readings indicate greater potency, high ones weaker potency. The term IC50 denotes the concentration needed to halve the response being measured. A word on the CC50: it is the concentration that lowers cell viability or growth by half.
